In test [1] the target is T1, Potassium voltage-gated channel subfamily A member 3 (Homo sapiens, UniProt P22001). The test is described as follows: Dissociation constant for the blockage of voltage-gated potassium channel subunit Kv1.3 in human lymphocytes. The class given is cell-based.
Test [2] can be described thus: Selectivity for Kv1.3 voltage-gated K+ channel over IKCa1 [Ca2+] activated K+ channel. Put shortly:
(§1)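 Ringer bath, KF/EGTA pipette. Kv1.1, Kv1.2, Kv1.5, Kv1.7 and IKCa1 recorded in stably or transiently expressing cells. Kd from Hill fit to reduction in current area. Each compound 2–3 times at 3–5 concentrations.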

For another test, the species on record is Homo sapiens. The test can be described thus: Inhibition of anti-CD3 dependent human T cell proliferation. The class given is functional. The gist of the method:
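PBMCs from healthy volunteers, isolated on a density gradient, seeded at 2×10^5 cells/well in supplemented RPMI 1640. Compound preincubation 60 min, then anti-CD3 antibody 50 ng/mL for 48 h. [3H]thymidine added for the last 6 h; incorporation counted by scintillation. Normalized to maximal control incorporation. Triplicate.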

The nature of test [3]: Selectivity for Kv1.3 over Kv1.1 voltage-gated potassium channel subunit. The gist of the method:
as §1

Test [4] is described as follows: Selectivity for Kv1.3 over Kv1.2 voltage-gated potassium channel subunit. The gist of the method:
as §1

The nature of test [5]: Selectivity for Kv1.3 over Kv1.7 voltage-gated potassium channel subunit. Put shortly: as §1
Test [6] is described as follows: Selectivity for Kv1.3 over Kv1.5 voltage-gated potassium channel subunit. Put shortly:
as §1

Test [7] concerns the target T1, Potassium voltage-gated channel subfamily A member 3. The test is described as follows: Dissociation constant for the blockade of voltage-gated potassium channel subunit Kv1.3 in human lymphocytes; no effect when tested at 1 uM. The class given is cell-based. The gist of the method:
(§2)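 Whole-cell patch clamp on cells stably expressing Kv1.3, holding potential −80 mV. Bath: Ringer (160 mM NaCl, 4.5 mM KCl, 2 mM CaCl2, 1 mM MgCl2, 10 mM HEPES, pH 7.4). Pipette: 134 mM KF, 2 mM MgCl2, 10 mM HEPES, 10 mM EGTA, pH 7.2. 500-ms pulses to 40 mV every 45 s. Single test concentration only.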

The target is the same in test [8]. The test is described as follows: Dissociation constant for blockade of voltage-gated potassium channel subunit Kv1.3 in human lymphocytes; no effect when tested at 10 uM. The test is classed as cell-based. Put shortly:
as §2

From ChEMBL document CHEMBL1149170, “Khellinone derivatives as blockers of the voltage-gated potassium channel Kv1.3: synthesis and immunosuppressive activity” (J Med Chem, 2004) come the findings set out here.

A word on the Kd: it is the equilibrium constant for the complex coming apart. Higher therefore signals weaker binding. As usually defined, the EC50 is the midpoint of the concentration-response curve. Lower therefore signals higher potency in that assay.

The structures appear in SMILES notation.

T1 sequence (P22001 whole entry): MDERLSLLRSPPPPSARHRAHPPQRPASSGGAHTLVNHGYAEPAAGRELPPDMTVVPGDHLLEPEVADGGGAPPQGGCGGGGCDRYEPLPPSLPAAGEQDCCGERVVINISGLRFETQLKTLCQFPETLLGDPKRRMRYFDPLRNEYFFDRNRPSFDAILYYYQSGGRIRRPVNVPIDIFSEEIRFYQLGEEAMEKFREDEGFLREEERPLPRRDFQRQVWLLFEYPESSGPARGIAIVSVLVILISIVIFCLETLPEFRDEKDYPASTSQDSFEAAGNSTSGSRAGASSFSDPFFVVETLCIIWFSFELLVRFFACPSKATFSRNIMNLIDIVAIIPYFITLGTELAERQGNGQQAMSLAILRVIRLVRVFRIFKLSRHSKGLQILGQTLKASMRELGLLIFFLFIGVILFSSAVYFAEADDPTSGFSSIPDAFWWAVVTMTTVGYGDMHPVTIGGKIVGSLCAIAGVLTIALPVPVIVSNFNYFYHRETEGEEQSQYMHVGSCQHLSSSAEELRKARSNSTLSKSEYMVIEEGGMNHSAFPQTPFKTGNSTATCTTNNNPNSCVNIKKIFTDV

In turn, `COc1c(C(=O)/C=C/c2cc(Br)cs2)c(O)c(OC)c2occc12` displayed a Kd in test [1] of 0.8 µM. The same measure, in the same setting: the value for `COc1c(C(=O)/C=C/c2cccs2)c(O)c(OC)c2occc12` was 1 µM.

On to `COc1cccc(/C=C/C(=O)c2c(O)c(OC)c3occc3c2OC)c1`, for which the dissociation constant Kd in test [2] is > 100 µM; in test [3] it was 2 µM; in test [4] it was > 50 µM; in test [5], > 50 µM; in test [1] it was 0.8 µM; in test [6] it was 20 µM. The EC50 in the test filed under Homo sapiens was 1 µM.

Compound `COc1c(C(C)=O)c(OCc2ccccc2)c(OC)c2occc12` had a Kd in [1] of 10 µM. Consider `COc1c(C(=O)CCc2ccccc2)c(O)c(OC)c2occc12`, for which, in test [1], binding was put at a Kd of 0.6 µM. On the same count and under the same terms, under `COc1c(C(C)=O)c(OCc2ccc(COc3c(C(C)=O)c(OC)c4ccoc4c3OC)cc2)c(OC)c2occc12` stands 3.1 µM. Consider `COc1c(C(=O)/C=C/C=C/c2ccccc2)c(O)c(OC)c2occc12`, for which, in [7], the dissociation constant Kd entry is reported as “Not Active”. The compound `COc1c(C(C)=O)c(O)c(OC)c2occc12` showed a Kd in test [1] of 50 µM. Consider `COCCOCCOCCOCCOC(=O)c1cc(COc2c(C(C)=O)c(OC)c3ccoc3c2OC)ccc1COc1c(C(C)=O)c(OC)c2ccoc2c1OC`, for which, in [8], the Kd entry is recorded as “Not Active”. In test [1], `COc1c(C(C)=O)c(OCc2ccc(COc3cc4occc4c(OC)c3C(C)=O)cc2)cc2occc12` showed a Kd of 1 µM. Still for that read-out and setting: under `COc1c(C(=O)/C=C/c2ccccc2)c(O)cc2occc12` stands 17 µM; under `COc1c(C(C)=O)c(OCCCCCOc2c(C(C)=O)c(OC)c3ccoc3c2OC)c(OC)c2occc12`, 0.82 µM. Take `COc1c(C(=O)/C=C/c2cccc(/C=C/C(=O)c3c(O)c(OC)c4occc4c3OC)c2)c(O)c(OC)c2occc12`: the Kd result in [8] was “Not Active”. As to `COc1c(C(C)=O)c(OCc2cccc(COc3c(C(C)=O)c(OC)c4ccoc4c3OC)c2)c(OC)c2occc12`, the Kd in [1] was 0.56 µM. In other words, the sub-micromolar range. For the compound `COc1c(C(=O)/C=C/c2ccccc2)c(O)c(OC)c2occc12`, the Kd in test [2] was > 100 µM; in test [3], 1.2 µM; in test [4] it was > 50 µM; in test [5] it was 10 µM; in test [6] it was 5.1 µM. In the test filed under Homo sapiens, the EC50 came to 0.6 µM. In the case of `COc1c(C(C)=O)c(OCc2cc(COc3c(C(C)=O)c(OC)c4ccoc4c3OC)cc(COc3c(C(C)=O)c(OC)c4ccoc4c3OC)c2)c(OC)c2occc12`, the Kd entry in test [8] was “Not Active”.

For the compound `COc1c(C(C)=O)c(OCc2ccc(COc3c(C(C)=O)c(OC)c4ccoc4c3OC)c(C(=O)O)c2)c(OC)c2occc12`, the Kd in test [1] worked out at 5 µM. In turn, `COc1c(C(C)O)c(OCc2ccc(COc3c(C(C)O)c(OC)c4occc4c3OC)cc2)c(OC)c2occc12` (stereo unspecified) showed a Kd in test [1] of 2 µM.

Consider `COc1c(C(C)=O)c(OCCCCCCCOc2c(C(C)=O)c(OC)c3ccoc3c2OC)c(OC)c2occc12`, for which the Kd in test [1] is 3 µM. As to `COc1c(C(=O)/C=C/c2ccccc2)c(OCc2ccc(COc3c(C(=O)/C=C/c4ccccc4)c(OC)c4ccoc4c3OC)cc2)c(OC)c2occc12`, in test [7], the Kd result is on record as “Not Active”.

In test [1], `COc1c(/C(C)=N/N=C(\C)c2c(O)c(OC)c3occc3c2OC)c(O)c(OC)c2occc12` had a Kd of 70 µM. In test [1], `COc1c(C(=O)/C=C/c2ccc(C)cc2)c(O)c(OC)c2occc12` returned a Kd of 0.7 µM. Compound `C=C1C[C@@]2(O)[C@@H]3CC[C@@]4(C)[C@@H]5C=CC(=O)OC[C@]5(C(C)OC(C)=O)[C@@H](OC(C)=O)[C@@H](OC(C)=O)[C@@H]4[C@@]3(C)[C@H](OC(C)=O)[C@H](OC(C)=O)[C@@]2(C)C2(C(=O)OC)O[C@H]12` (stereo partly specified) [CORREOLIDE] had an EC50 in the test filed under Homo sapiens of 0.3 µM. The compound also returned a Kd in test [1] of 0.1 µM. As for `COc1c(C(=O)/C=C/c2cccc(O)c2)c(O)c(OC)c2occc12`, the Kd in test [2] was > 100 µM; in test [3], 1.7 µM; in test [4], > 50 µM; in [5] it was 50 µM; in test [6] it was 12 µM. Besides, the EC50 in the test listed under Homo sapiens worked out at 1 µM. For `COc1c(C(C)=O)c(OCCOCCOc2c(C(C)=O)c(OC)c3ccoc3c2OC)c(OC)c2occc12`, in test [1], binding was put at a Kd of 4 µM. Still for that read-out and setting: the value for `COc1c(C(C)=O)c(O)cc2occc12` was 100 µM. Take `COc1c(C(C)=O)c(OCCCCCCOc2c(C(C)=O)c(OC)c3ccoc3c2OC)c(OC)c2occc12`: a half-maximal effect in the test listed under Homo sapiens (EC50) was put at 0.8 µM. Also, the dissociation constant Kd in test [3] was found to be 0.3 µM; in test [4] it was 0.25 µM; in test [1], 0.68 µM. Regarding `Nc1ccncc1` [DALFAMPRIDINE], the Kd in test [2] is 29 µM; in test [3], 290 µM; in test [4], 590 µM; in [6] it was 270 µM.
